According to publication PMC11567926 (Current Research in Food Science, 2024):
Residues, ends and D or L forms follow the SMILES beside them.

Assays:
[1] = biological target: T1, DPP-IV (Homo sapiens, UniProt P27487); assay: in vitro DPP-IV inhibitory activity; type: biochemical; conditions: synthesized peptides, in vitro enzyme assay
Method in brief: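 Human DPP-IV (0.1 U/mL) and Gly-Pro-p-nitroanilide (2 mmol/L) solutions made in 100 mmol/L Tris-HCl, pH 8.0. Substrate and sample preincubated 10 min at 37 °C under subdued light. Enzyme then added and incubated 1 h at 37 °C. Stopped with 1 mol/L sodium acetate, pH 4.0, and absorbance read at 405 nm. Inhibition calculated from sample, sample-blank, control and blank absorbances.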

[2] = tested on: Caco-2 cells; assay: Caco-2 cell viability, MTT colorimetric assay; type: cell-based, human; conditions: 8 mM peptide, 4 h
Method in brief: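 Caco-2 cells grown in DMEM with 10% FBS and 1% penicillin-streptomycin at 37 °C, 5% CO2. Seeded at 5 × 10^4 cells/well and incubated 24 h. Medium replaced with peptide at 0.5, 1, 2, 4 or 8 mM for 4 h, 6 replicates per sample. MTT solution (5 mg/mL) added for 4 h, formazan dissolved in DMSO with ~15 min shaking, OD read at 490 nm.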

[3] = tested on: Caco-2 cell monolayer; assay: Caco-2 cell monolayer transmembrane transport; type: in vitro ADME, human; conditions: 4 mM, 120 min
Method in brief: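 Caco-2 cells seeded at 2 × 10^5 cells/mL on the apical side of 0.4 μm-pore Transwells and cultured 21 days to a differentiated monolayer; TEER over 350 Ω cm2 required. Both sides washed twice and equilibrated 30 min in HBSS. Peptide added apically, HBSS basolaterally, 120 min in incubator. AP and BL liquids analysed by RP-HPLC (1 mL/min, 30 °C column, 220 nm).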

[4] = biological target: T1, DPP-IV; assay: cell-based
[5] = tested on: Caco-2 cells; conditions: 4 mM; ref Mu et al., 2024; cited from earlier work
[6] = tested on: glucose metabolism; conditions: 300 mg/kg, OGTT normal rats; ref Uenishi et al. (2012); cited from earlier work

T1 sequence (P27487 whole entry): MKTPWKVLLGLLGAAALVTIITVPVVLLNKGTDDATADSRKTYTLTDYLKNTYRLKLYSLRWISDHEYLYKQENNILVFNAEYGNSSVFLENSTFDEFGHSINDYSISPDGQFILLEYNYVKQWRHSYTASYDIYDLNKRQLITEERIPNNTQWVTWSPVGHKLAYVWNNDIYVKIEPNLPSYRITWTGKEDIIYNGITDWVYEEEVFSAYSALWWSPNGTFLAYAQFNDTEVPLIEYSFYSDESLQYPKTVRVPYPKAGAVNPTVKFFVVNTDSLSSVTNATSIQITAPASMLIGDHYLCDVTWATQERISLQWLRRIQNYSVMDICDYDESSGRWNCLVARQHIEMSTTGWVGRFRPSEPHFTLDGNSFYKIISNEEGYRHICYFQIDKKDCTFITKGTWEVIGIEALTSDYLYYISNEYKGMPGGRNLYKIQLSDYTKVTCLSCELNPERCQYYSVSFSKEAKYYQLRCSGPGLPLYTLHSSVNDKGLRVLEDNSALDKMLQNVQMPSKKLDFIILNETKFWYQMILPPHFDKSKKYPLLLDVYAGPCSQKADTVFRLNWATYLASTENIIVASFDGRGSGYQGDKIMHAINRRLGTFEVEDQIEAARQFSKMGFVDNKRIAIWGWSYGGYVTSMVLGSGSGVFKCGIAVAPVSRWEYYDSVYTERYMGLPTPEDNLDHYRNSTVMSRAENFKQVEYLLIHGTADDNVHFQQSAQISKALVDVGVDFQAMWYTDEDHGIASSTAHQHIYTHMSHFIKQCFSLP

Compound: CC(C)[C@H](N)C(=O)N1CCC[C@H]1C(=O)N[C@@H](Cc1ccccc1)C(=O)N[C@@H](Cc1c[nH]c2ccccc12)C(=O)N[C@@H](C)C(=O)O [VPFWA] (H-VPFWA-OH; N-terminus and C-terminus assumed)
- IC50 [1]: 251 ± 12.8 µM
- survival rates of Caco-2 cells [2]: 76.03 ± 1.08%
- passage through the Caco-2 cell monolayer ([3]; AP to BL): pass through the Caco-2 cell monolayer intact
- chromatographic peak in the BL-side samples ([3]; RP-HPLC): smallest peak
- IC50 [4]: 325 ± 8.4 µM

Compound: LDATDMVALVG
- damage to cell viability of Caco-2 cells [5]: least damage to cell viability

Compound: LPQNIPPL
- glucose metabolism [6]: improved glucose metabolism
- plasma insulin levels [6]: significantly reduced plasma insulin levels

Compound: SPVAEVPFLR
- damage to cell viability of Caco-2 cells [5]: least damage to cell viability
